Data: ChEMBL document CHEMBL1759852, “A comparative study of proapoptotic potential of cyano analogues of boswellic acid and 11-keto-boswellic acid” (Eur J Med Chem, 2011)
Active and inactive are the calls of the source. The calls are words filed in the database; no cut-off is given here.

Experiments:
HL-60 [1] = assay: Cell cycle arrest in human HL60 cells assessed as accumulation at sub-G1 phase at 4 uM after 18 hrs by flow cytometry relative to control
HL-60 [2] = assay: Induction of apoptosis in human HL60 cells assessed as late apoptotic cells at 4 uM after 6 hrs using Annexin-V-FITC/propidium iodide staining by flow cytometry (reference value: 1%); type: functional
Procedure, shortened: (§1)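 HL-60 cells (1 × 10^6/ml) treated 6 h at varied concentrations; camptothecin 4 μM 6 h positive control. AnnexinV-FITC and propidium iodide staining per kit; FL-1 versus FL-2 flow cytometry with quadrant statistics for apoptotic and necrotic populations; representative of three experiments.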

HL-60 [3] = assay: Induction of apoptosis in human HL60 cells assessed as DNA ladder formation at 4 uM after 9 hrs by agarose gel electrophoresis; type: functional, cell-based
HL-60 [4] = assay: Induction of apoptosis in human HL60 cells assessed as early apoptotic cells at 4 uM after 6 hrs using Annexin-V-FITC/propidium iodide staining by flow cytometry (reference value: 6%); type: functional
Procedure, shortened: as §1

With CC[C@@]1(O)C(=O)OCc2c1cc1n(c2=O)Cc2cc3ccccc3nc2-1 [CAMPTOTHECIN] the Activity (HL-60 [1]) was 96%, the Activity (HL-60 [2]) was 4% and the Activity (HL-60 [3]) was “Active”. For the same compound, the Activity (HL-60 [4]) was 35%.
